High-throughput results from PubChem.
Apaf-1 act: activators of human Apaf-1 apoptosome; O14727; 330,000 tested, 0.31% active; Apaf-1 apoptosome caspase-3 activation, DEVD-Rh110 fluorescence; stronger effect = lower value; activity change, negative = activation, % at 20 µM;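 active = activity change at or below -40% at 20 µM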
Target sequence (O14727 whole entry, looked up): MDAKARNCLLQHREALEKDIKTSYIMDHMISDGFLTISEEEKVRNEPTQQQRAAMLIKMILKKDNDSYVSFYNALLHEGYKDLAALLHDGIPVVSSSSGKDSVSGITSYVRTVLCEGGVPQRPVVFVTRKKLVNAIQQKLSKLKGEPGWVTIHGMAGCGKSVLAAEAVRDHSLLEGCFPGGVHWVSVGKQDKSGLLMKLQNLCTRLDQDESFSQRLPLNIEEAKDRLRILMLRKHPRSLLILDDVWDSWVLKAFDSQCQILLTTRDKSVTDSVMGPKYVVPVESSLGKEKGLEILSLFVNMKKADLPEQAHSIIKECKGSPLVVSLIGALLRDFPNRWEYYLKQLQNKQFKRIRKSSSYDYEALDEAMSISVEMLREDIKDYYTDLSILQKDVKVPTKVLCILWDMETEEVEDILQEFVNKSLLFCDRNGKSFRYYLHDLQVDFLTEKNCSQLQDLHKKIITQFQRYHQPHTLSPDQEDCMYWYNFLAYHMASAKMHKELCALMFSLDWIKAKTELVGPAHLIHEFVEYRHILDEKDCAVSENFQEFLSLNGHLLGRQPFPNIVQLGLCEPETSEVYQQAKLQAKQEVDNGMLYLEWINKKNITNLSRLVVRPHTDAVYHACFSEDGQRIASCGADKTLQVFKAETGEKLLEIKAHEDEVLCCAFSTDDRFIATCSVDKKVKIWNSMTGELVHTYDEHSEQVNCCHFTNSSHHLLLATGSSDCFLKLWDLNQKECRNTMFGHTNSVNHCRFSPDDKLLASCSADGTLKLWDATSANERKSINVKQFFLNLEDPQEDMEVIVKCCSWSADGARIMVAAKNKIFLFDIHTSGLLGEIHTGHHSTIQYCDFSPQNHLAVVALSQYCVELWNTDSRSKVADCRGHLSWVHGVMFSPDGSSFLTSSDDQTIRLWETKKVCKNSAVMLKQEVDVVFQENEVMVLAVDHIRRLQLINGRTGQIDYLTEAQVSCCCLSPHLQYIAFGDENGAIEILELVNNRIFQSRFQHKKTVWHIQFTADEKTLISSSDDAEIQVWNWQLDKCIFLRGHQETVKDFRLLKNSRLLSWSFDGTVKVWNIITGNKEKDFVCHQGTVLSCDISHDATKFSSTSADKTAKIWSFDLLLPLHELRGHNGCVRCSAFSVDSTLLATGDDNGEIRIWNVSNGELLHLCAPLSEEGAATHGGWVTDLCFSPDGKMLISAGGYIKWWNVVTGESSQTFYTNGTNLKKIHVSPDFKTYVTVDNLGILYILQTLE
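Assay system – biochemical Apaf-1 apoptosome reconstitution · Medium – 20 mM HEPES buffer, pH 7.5, containing CHAPS and BSA · Incubation – 30 min preincubation, 50 min reaction, room temperature · Measured by – Caspase-3-released Rh110 fluorescence, 540 nm emission, 480 nm excitation · Read-out – Caspase-3 cleavage activity downstream of Apaf-1 activation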
Rh110 interf act: Rh110 signal interference in Apaf-1 activator counter-screen; shares compounds with Apaf-1 act; fluorescence interference (activity change), % at 20 µM, hits read low; 980 tested, under 10 active; AID 504616; Rh110 fluorescence interference, quenched caspase reaction, Ex480/Em540;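 active = mean activity change at or below -40% when tested at 20 µM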
Apaf-1 act conf: confirmation of human Apaf-1 activators; activity change, negative = activation, % at 20 µM; AID 504617; reconstituted apoptosome caspase-3 activity, DEVD-Rh110 fluorescence; stronger effect = lower value; shares compounds with Apaf-1 act; 980 tested, 5% active;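 active = mean activity change at or below -40%, meaning activation of 40% or more, at 20 µM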
Apaf1 act interf: Apaf-1 activator counter-screen fluorescence artifact; shares compounds with Apaf-1 act; fluorescence interference counterscreen, Apaf-1 activator assay; EC50, µM; 55 tested, under 10 active; AID 588592; call rule not given here
Starred values were filed as active, the others as inactive; . = not tested or not shown. These entries were drawn from the full list.

SMILES | Apaf-1 act | Rh110 interf act | Apaf-1 act conf | others
O=C(CO/N=C/c1ccc(OC(F)F)cc1)NC1CCCC1 | -453* | 2 | 11
O=C1C(Cl)=C(NCCN2CCOCC2)C(=O)c2ccccc21 | 46 | . | .
NC(=O)C1CCN(C(=O)COc2cccc3ccccc23)CC1 | -195* | 14 | 10
COc1cccc2nc3cc(C)c(C)cc3nc12 | 84 | . | .
CCOC(=O)c1c(NC(=O)c2ccco2)n(C2CCCCC2)c2nc3ccccc3nc12 | 88 | . | .
CCOc1ccc(-c2nnc(-c3ccncc3)o2)cc1 | -421* | 5 | 11
Fc1ccc(NC(=S)Nc2cccc3ccccc23)cc1 | 85 | . | .
COc1cccc(N2CCN(C(=O)c3ccc(=O)oc3)CC2C)c1 (stereo not drawn) | -332* | -7 | 9
O=C(CSc1ccccn1)N1CCN(c2ccccc2)CC1 | -49* | -10 | 6
CCN1/C(=C/C(C)=C/c2sc3ccccc3[n+]2CC)Sc2ccccc21 | 53 | . | .
Cc1c(CCOC(=O)c2ccc(Cl)cc2Cl)sc[n+]1CC(=O)c1ccccc1 | 56 | . | .
COc1ccc(-c2c(C#Cc3ccc(N(C)C)cc3)c3ccccc3n2C)cc1 | 57 | . | .
COC(=O)c1c(NC(=O)c2nc3ccccc3s2)sc2c1CC(C)(C)NC2(C)C | 58 | . | .
O=S(=O)(c1ccc(Br)cc1)N1CCN(c2ccc3nnc(-c4ccccc4)n3n2)CC1 | 41 | . | .
COc1ccc(NC(=O)N2CCCC2C(=O)Nc2ccccc2)cc1 (stereo not drawn) | -41* | 1 | 13
O=C(Nc1ccccc1N1CCCC1)C1CCN(S(=O)(=O)c2cccc(C(F)(F)F)c2)CC1 | 42 | . | .
Oc1ccccc1/C=N/Nc1cc(N2CCCC2)nc(N2CCCC2)n1 | 98 | . | .
COc1ccccc1NC(=O)C1=C(C)Nc2nnnn2C1c1cccc(C)c1 (stereo not drawn) | -71* | 6 | 14
Cc1ccc2cc(C(c3nnnn3CC3CCCO3)N3CCc4ccccc4C3)c(=O)[nH]c2c1 (stereo not drawn) | 87 | . | .
CCN1CCN(CCNC(=O)c2ccc(/C=C3\Sc4ccccc4N(Cc4ccccc4F)C3=O)cc2)CC1 | 41 | . | .
CC[C@H](C)[C@@H](C(=O)NCCCCCCCCCCC(=O)N1CCN(C(=O)OC(C)(C)C)CC1)n1cc(CCCCN=C(NC(=O)OC(C)(C)C)NC(=O)OC(C)(C)C)nn1 | 56 | . | .
CCOC(=O)c1cnc(-n2nc(C)cc2C)nc1NC1CCCCC1 | 42 | . | .
CCC(C)n1c(NC(=O)c2ccccc2)c(C#N)c2nc3ccccc3nc21 (stereo not drawn) | 93 | . | .
Nc1ccc2nn(-c3cccc4ccccc34)nc2c1 | 96 | . | .
CNC(=S)N(Cc1cc2ccc(OC)cc2[nH]c1=O)CC1CCCO1 (stereo not drawn) | -183* | 5 | 15
SMILES | Apaf-1 act | Rh110 interf act | Apaf-1 act conf | others
CSc1ccc(C=NNc2ccc(S(=O)(=O)Nc3ccccc3C(=O)O)cc2[N+](=O)[O-])cc1 | -90* | 11 | -133* | Apaf1 act interf=>100
CCOC(=O)N1CCC(NC(=O)CCC(=O)N2CCOc3ccccc32)CC1 | -305* | 4 | 8
CSc1ncc(CN2CCc3c([nH]c4ccccc34)C2c2cccc(O)c2)cn1 (stereo not drawn) | -158* | -4 | 14
CC(C)c1ccc(/C=N/NC(=O)c2ccccc2Cl)cc1 | -194* | 1 | 18
CC(Oc1ccc2c(-c3ccccc3)cc(=O)oc2c1)C(=O)NCC1CCC(C(=O)O)CC1 (stereo not drawn) | -1 | . | .
Oc1ccc(NCc2ccccc2OCc2ccccc2F)cc1 | 92 | . | .
Cc1ccc(C(=O)c2c3ccc(N)cc3nn2CCC(N)=O)cc1 | 82 | . | .
Cc1ccc(NC2=C(NCCO)C(=O)c3ccccc3C2=O)cc1 | 78 | . | .
OCCNC(=S)Nc1ccc2nsnc2c1 | 97 | . | .
COc1ccc(S(=O)(=O)Nc2cccc3c2O[C@H](CN(C)Cc2ccccc2)[C@@H](C)CN([C@H](C)CO)C3=O)cc1 | 53 | . | .
CS(=O)(=O)N(CC(=O)Nc1c(F)cccc1F)Cc1ccccc1 | -59* | 7 | 14
CCOc1ccc(/C=C/[N+](=O)[O-])c2ccccc12 | 80 | . | .
CCCN(CC(=O)Nc1ccccc1C)C(=O)COc1ccc2c(c1)CCC2 | 60 | . | .
O=C1Cc2ccccc2C(=O)N1OCc1ccc(Cl)cc1Cl | 68 | . | .
COC(=O)c1c(N)n(CCCN2CCOCC2)c2nc3ccccc3nc12 | -72* | 2 | 13
CCc1ccccc1N1CSC2=C(C#N)C(c3cc(OC)c(OC)cc3OC)CC(=O)N2C1 (stereo not drawn) | 43 | . | .
CCOC(=O)c1ccc(N2CSC3=C(C#N)C(c4cccs4)CC(=O)N3C2)cc1 (stereo not drawn) | 55 | . | .
O=c1ccc2cc3c([nH]c4ccc(Br)cc43)oc-2c1O | 85 | . | .
CC(C)(C)C(=O)[C@@H]1[C@@H]2C(=O)N(c3ccc4c(c3)OCCO4)C(=O)[C@@H]2C2c3ccccc3C=CN21 (stereo partly drawn) | 62 | . | .
CCOC(=O)c1c(N)n(CCOC(=O)c2cccs2)c2nc3ccccc3nc12 | 95 | . | .
O=S(=O)(Nc1ccc(O)c2ccccc12)c1ccc(Br)cc1 | 57 | . | .
CC(=O)c1ccc(NC(=O)c2noc(C(C)C)c2[N+](=O)[O-])cc1 | -127* | 5 | -4
CC(=O)c1ccc2c(c1)c(C#N)c1ccccc1[n+]2[O-] | 74 | . | .
Cc1ccc(C)c(S(=O)(=O)c2c(C)cc(C)nc2Cl)c1 | -303* | 1 | 8
CN(C)c1ccc(C(=S)N2CCCCC2)cc1 | -335* | -3 | 2
SMILES | Apaf-1 act | Rh110 interf act | Apaf-1 act conf | others
CC(C)[n+]1ccn(C2=C([O-])c3ccccc3C(=O)/C2=N\S(=O)(=O)c2ccccc2)c1 | 46 | . | .
Cc1ccc(NC2=CC(=O)C(=O)c3ccccc32)cc1 | 87 | . | .
CCCN(C(=O)COC(=O)C12CCC(=O)N1c1ccccc1S2)c1c(N)n(Cc2ccccc2)c(=O)[nH]c1=O (stereo not drawn) | -50* | 4 | 14
COc1ccc(/C=C2\SC(=S)N(CCC(=O)Nc3ccc(C(=O)O)cc3)C2=O)cc1OC | -364* | 4 | -133* | Apaf1 act interf=>100
COc1ccc(OC)c(-c2nn(-c3ccccc3)cc2C(=O)NCC(c2ccco2)N2CCCC2)c1 (stereo not drawn) | -117* | 11 | 14
O=C(CNc1cccc2ccccc12)N/N=C/C(Br)=C/c1ccccc1 | 65 | . | .
CCC[C@@H](CN1CCC[C@H]1CN1C(N)=NC[C@@H]1Cc1ccccc1)N1C[C@@H](Cc2ccccc2)N(CCCC2CCCC2)C1=N | 70 | . | .
COCCOC(=O)c1[nH]c2c(c1C)C(=O)C(C(=O)OC)C(C)C2 (stereo not drawn) | -68* | -3 | 10
O=C(NC(=S)Nc1ccccc1C(F)(F)F)c1ccccc1F | -244* | 14 | 17
CC(=O)N1CCOc2ccc(S(=O)(=O)N(C)c3ccc(C)cc3)cc21 | 40 | . | .
COCCCNC(=O)c1ccc2c3c(onc13)-c1ccccc1C2=O | 80 | . | .
c1cc(SC2CCCCC2)cc(-c2nc3cnccn3c2NC2CCCCC2)c1 | 41 | . | .
